# Measurements: ChEMBL document CHEMBL5653622 (Oncotarget, 2016)
# Activity calls are given as the source filed them. The calls are words filed in the database; no cut-off is given here.
# Legend:
# HT-29 [1] = assay: Cytotoxicity against human HT-29 cells assessed as phosphorylation of CHK1 on S296 at 200 nM by Western blotting analysis; format: functional, cell-based
# Method in brief: (§1)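 HT29 colon cells treated with gemcitabine with or without inhibitor. Protein expression was read by western blotting with 50μg protein per lane.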
# HT-29 [2] = assay: Cytotoxicity against human HT-29 cells assessed as phosphorylation of CHK1 on S280 at 200 nM by Western blotting analysis; format: functional, cell-based; method in brief: as §1
# HT-29 [3] = assay: Cytotoxicity against human HT-29 cells assessed as phosphorylation of CHK1 on S317 at 200 nM by Western blotting analysis; format: functional, cell-based; method in brief: as §1
# HT-29 [4] = assay: Induction of cell cycle arrest in human HT-29 cells assessed as phosphorylation of CDK1 on pY15 at 200 nM by Western blotting analysis; format: functional, cell-based; method in brief: as §1
# Mus musculus [5] = assay: In vivo inhibition of CHK1 in CRTac:Ncr-Fox1 mouse xenografted with human HT-29 cells assessed as increased phosphorylation of CHK1 on S296 at 100 mg/kg, iv administered for 24 hrs by Western blotting analysis; format: functional, organism-based
# Method in brief: (§2)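 HT29 s.c. xenografts in female athymic nude mice. Single gemcitabine dose 100mg/kg i.v. on day 0, then one inhibitor dose 50 or 100mg/kg p.o. (DPTW vehicle) 24h later. Tumors taken 24h after the last dose, western blotted, and signals quantified by normalizing to GAPDH.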
# Mus musculus [6] = assay: In vivo inhibition of CHK1 in CRTac:Ncr-Fox1 mouse xenografted with human HT-29 cells assessed as increased phosphorylation of CHK1 on S317 at 100 mg/kg, iv administered for 24 hrs by Western blotting analysis; format: functional, organism-based; method in brief: as §2
# Mus musculus [7] = assay: In vivo inhibition of CHK1 in CRTac:Ncr-Fox1 mouse xenografted with human HT-29 cells assessed as increased phosphorylation of CDK1 on Y15 at 100 mg/kg, iv administered for 24 hrs by Western blotting analysis; format: functional, organism-based; method in brief: as §2
# HT-29 [8] = assay: Antitumor activity against human HT-29 cells xenografted in CRTac:Ncr-Fox1 mouse assessed as tumor growth delay at 100 mg/kg, iv (reference value: […] +/- 5.2 days); format: functional
# HT-29 [9] = assay: Antitumor activity against human HT-29 cells xenografted in CRTac:Ncr-Fox1 mouse assessed as tumor growth delay at 100 mg/kg, iv (reference value: 8.4 +/- 1.6 days); format: functional
# HT-29 [10] = assay: Antitumor activity against human HT-29 cells xenografted in CRTac:Ncr-Fox1 mouse assessed as tumor growth delay at 100 mg/kg, iv (reference value: 7.2 +/- 1.8 days); format: functional
# Calu-6 = assay: Antitumor activity against human Calu-6 cells xenografted in CRTac:Ncr-Fox1 mouse assessed as tumor growth delay time at 100 mg/kg, iv in presence of carboplatin (reference value: 6.4 +/- 2.5 days); format: functional
# [11] = Toxicity in CRTac:Ncr-Fox1 mouse xenografted with human HT-29 cells assessed as body weight at 200 mg/kg, iv administered for 16 days relative to control; format: organism-based; settings: in vivo, 384 h, time 16 day
# [12] = Toxicity in CRTac:Ncr-Fox1 mouse xenografted with human SW620 cells assessed as body weight at 100 mg/kg, iv administered for 9 days relative to control; format: organism-based, SW-620; settings: in vivo, 216 h, time 9 day
# Mus musculus [13] = assay: Effect on CHK1 in CRTac:Ncr-Fox1 athymic mouse xenografted with human Calu-6 cells assessed as phosphorylation of CHK1 at S296 at 100 mg/kg, iv in presence of carboplatin by Western blotting analysis; format: functional, organism-based
# Method in brief: (§3)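 Female CRTac:Ncr-Fox1(nu) athymic mice carried s.c. Calu6 xenografts. Tumors were taken 6h after the last inhibitor dose, lysed in CHAPS buffer, and immunoblotted with GAPDH as loading control.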
# Mus musculus [14] = assay: Effect on CHK1 in CRTac:Ncr-Fox1 athymic mouse xenografted with human Calu-6 cells assessed as phosphorylation of CHK1 at S317 at 100 mg/kg, iv in presence of carboplatin by Western blotting analysis; format: functional, organism-based; method in brief: as §3
# Mus musculus [15] = assay: Effect on CHK1 in CRTac:Ncr-Fox1 athymic mouse xenografted with human Calu-6 cells assessed as phosphorylation of CHK1 at S345 at 100 mg/kg, iv in presence of carboplatin by Western blotting analysis; format: functional, organism-based; method in brief: as §3
# HT-29 [16] = assay: Cytotoxicity against human HT-29 cells assessed as phosphorylation of CHK1 on S345 at 200 nM by Western blotting analysis; format: functional, cell-based; method in brief: as §1
compound,measurement,setting,value
Nc1ccn([C@@H]2O[C@H](CO)[C@@H](O)C2(F)F)c(=O)n1 [GEMCITABINE],Activity,HT-29 [1],Active
same,Activity,HT-29 [2],Active
same,Activity,HT-29 [3],Active
same,Activity,HT-29 [4],Active
same,Activity,Mus musculus [5],Active
same,Activity,Mus musculus [6],Active
same,Activity,Mus musculus [7],Active
same,Time,HT-29 [8],0.3 days
same,Time,HT-29 [9],2.6 days
same,Time,HT-29 [10],2.9 days
same,Time,Calu-6,0.7 days
same,residual activity,[11],94.2%
same,residual activity,[12],95.7%
same,Activity,Mus musculus [13],Active
same,Activity,Mus musculus [14],Active
same,Activity,Mus musculus [15],Active
same,Activity,HT-29 [16],Active
